Consider seven compounds from article PMC11261338 (RSC Advances, 2024).

The subject of data set [1] is myoblast cells (C2C12). Briefly: MTT cell viability of normal myoblast cells at a single concentration. In kind it is cell-based, human. Conditions: DHPM 10 μM, 48 hours. In a few lines:
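C2C12 myoblasts were grown in DMEM with 10% FBS, amphotericin B and gentamicin at 37 °C, 5% CO2, and seeded at 5000 cells/well for 12 h. Test compound was applied at 10 μM for 48 h. Cells were washed with PBS, given 0.5 mg mL−1 MTT in PBS for 90 min at 37 °C, and the formazan was dissolved in DMSO with 30 min agitation in the dark. A570 was read, in triplicate.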

Data set [2] concerns myoblast cells (C2C12). Briefly: MTT assay, IC50 against myoblast cells. Format: cell-based. The settings on record: C2C12, 48 h, read-out: IC50 (μM) C2C12. In a few lines: (§1)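 Cells kept at 37 °C, 5% CO2: AGS in RPMI-1640 and C2C12 in DMEM, each with 10% FBS, 0.25 μg mL−1 amphotericin B and 25 μg mL−1 gentamicin. 5000 cells/well were seeded for 12 h, then given test compound at 1000, 100, 10, 1 and 0.1 μM for 48 h. Untreated cells served as controls.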

The test system of data set [3] is AGS (gastric adenocarcinoma) cells. The data set can be described thus: MTT assay, IC50 against gastric cancer cells. The settings on record: 48 h, read-out: IC50 (μM) AGS. In kind it is cell-based. An outline of the steps: as §1
The subject of data set [4] is MCF-7 (mammary carcinoma) cells. The data set can be described thus: MTT assay, IC50 against breast cancer cells. Conditions: Homo sapiens, MCF7, 48 h, read-out: IC50 (μM) MCF-7. In kind it is cell-based. An outline of the steps: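 MCF-7 cells grown in DMEM with human insulin (10 μg mL−1), 10% FBS, amphotericin B and gentamicin at 37 °C, 5% CO2. Seeded at 5000 cells per well for 12 h, then exposed 48 h to the test compound at 0.1, 1, 10, 100 and 1000 μM, with untreated controls. PBS wash, 0.5 mg mL−1 MTT for 90 min at 37 °C, DMSO solubilisation, A570.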

Consider `CCCCCCCC/C=C\CCCCCCCCOC(=O)C1=C(C)NC(=O)NC1c1cccc(O)c1` (stereo not shown) [10c, (Z)-Octadec-9-enyl 4-(3-hydroxyphenyl)-6-methyl-2-oxo-1,2,3,4-tetrahydropyrimidine-5-carboxylate], for which the “viability (%) of myoblast cells (C2C12)” value in the data set on myoblast cells (C2C12) [1] was about 70%. In addition, the concentration for half-maximal inhibition (IC50) in the data set with myoblast cells (C2C12) [2] is 18.4 ± 10.5 µM; in data set [3] it was 12.1 ± 0.4 µM; in data set [4], 2.3 ± 0.4 µM.

With `CCCCCCCC/C=C\CCCCCCCCOC(=O)C1=C(C)NC(=S)NC1c1ccccc1O` (stereo not shown) [11b, (Z)-Octadec-9-enyl 4-(2-hydroxyphenyl)-6-methyl-2-thioxo-1,2,3,4-tetrahydropyrimidine-5-carboxylate], the IC50 was 88.5 ± 6.4 µM in the data set on myoblast cells (C2C12) [2], 20.2 ± 2.1 µM in data set [3] and 10.1 ± 1.3 µM in data set [4].

On to `CCCCCCCC/C=C\CCCCCCCCOC(=O)C1=C(C)NC(=S)NC1c1cccc(O)c1` (stereo not shown) [11c, (Z)-Octadec-9-enyl 4-(3-hydroxyphenyl)-6-methyl-2-thioxo-1,2,3,4-tetrahydropyrimidine-5-carboxylate], for which the results for the IC50 (in the data set with myoblast cells (C2C12) [2]; in data set [3]; in data set [4]) were 446 ± 84.2 µM, 125 ± 6.2 µM and 28.4 ± 7 µM, respectively.

As for `CCCCCCCC/C=C\CCCCCCCCOC(=O)C1=C(C)NC(=S)NC1c1cccc(Cl)c1` (stereo not shown) [11f, (Z)-Octadec-9-enyl 4-(3-chlorophenyl)-6-methyl-2-thioxo-1,2,3,4-tetrahydropyrimidine-5-carboxylate], the concentration for half-maximal inhibition (IC50) was found to be 307 ± 143 µM with myoblast cells (C2C12) [2], 146 ± 25.9 µM in data set [3] and 8.8 ± 8.3 µM in data set [4].

As to `CCCCCCCC/C=C\CCCCCCCCOC(=O)C1=C(C)NC(=S)NC1c1ccc(C)cc1` (stereo not shown) [11h, (Z)-Octadec-9-enyl 6-methyl-2-thioxo-4-(p-tolyl)-1,2,3,4-tetrahydropyrimidine-5-carboxylate], the half-maximal inhibitory concentration (IC50) in the data set on myoblast cells (C2C12) [2] came to 362 ± 12.6 µM; in data set [3], 126 ± 4.6 µM; in data set [4], 39.2 ± 4.9 µM.

For `CCCCCCCC/C=C\CCCCCCCCOC(=O)C1=C(C)NC(=S)NC1c1ccc(OC)cc1` (stereo not shown) [11i, (Z)-Octadec-9-enyl 4-(4-methoxyphenyl)-6-methyl-2-thioxo-1,2,3,4-tetrahydropyrimidine-5-carboxylate], the IC50 with myoblast cells (C2C12) [2] turned out to be 166 ± 8.9 µM; in data set [3], 101.8 ± 0.6 µM; in data set [4], 16.4 ± 2.7 µM.

As to `CCOC(=O)C1=C(C)NC(=S)NC1c1cccc(O)c1` (stereo not shown) [Monastrol, reference compound], the figures for the IC50 (in the data set on myoblast cells (C2C12) [2]; in data set [3]; in data set [4]) were 35.5 ± 6.4 µM, 40 ± 6.2 µM and 25.6 ± 7.3 µM, respectively.
